The results in this text go back to ChEMBL document CHEMBL1821587, “Synthesis, antibacterial activities and molecular docking studies of Schiff bases derived from N-(2/4-benzaldehyde-amino) phenyl-N'-phenyl-thiourea” (Bioorg Med Chem, 2011).

In brackets after ≈: the same amount, converted by molar mass.

The nature of data set [1]: Inhibition of Escherichia coli N-terminal His-tagged FabH expressed in Escherichia coli BL21(DE3) using [3H]-acetyl-CoA after 25 mins by liquid scintillation counting. In outline:
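His-tagged E. coli FabH was expressed with IPTG induction, purified on Ni-NTA and stored in Tris pH 7.6 with DTT and glycerol. Assay in 20 mM sodium phosphate pH 7.0 with 0.5 mM DTT, 0.25 mM MgCl₂, […] ACPS-converted holo-ACP and 1 nM FabH. Started with 25 μM acetyl-CoA plus [³H]acetyl-CoA, run 25 min, stopped with TCA; pellet counted by scintillation. Inhibitors added in DMSO (final ≤2%) for IC50.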

Another data set relates to Escherichia coli. Description: Antibacterial activity against Escherichia coli ATCC 35218 after 24 hrs by MTT assay. Type of data set: functional. Particulars: ATCC 35218, 24 h. In outline:
(§1)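 MICs by broth microdilution in Mueller-Hinton medium. Compounds were taken from a 100 μg/mL DMSO stock into sterile medium and serially diluted. Inoculum about 10⁵ cfu/mL, incubated 37 °C for 24 h, and MIC read visually. MTT (2 mg/mL in PBS pH 7.4) was then added for 4–5 h at room temperature, dye extracted with acidified isopropanol for 12 h, OD read at 550 nm.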

A further data set relates to Staphylococcus aureus. Nature of the data set: Antibacterial activity against Staphylococcus aureus ATCC 6538 after 24 hrs by MTT assay. The format is functional. Particulars: ATCC 6538, 24 h. In outline: as §1
The nature of data set [2]: Toxicity in RBC assessed as hemolysis. The format is cell-based. Particulars: erythrocyte.
For a further data set, the system named is Bacillus subtilis. Description: Antibacterial activity against Bacillus subtilis ATCC 6633 after 24 hrs by MTT assay. Particulars: ATCC 6633, 24 h. The format is functional. The method in brief:
as §1

The next data set has as its system Pseudomonas aeruginosa. Nature of the data set: Antibacterial activity against Pseudomonas aeruginosa ATCC 13525 after 24 hrs by MTT assay. The note with it: ATCC 13525, 24 h. Type of data set: functional. The method in brief: as §1
(In general: Tetrazolium dyes change colour on reduction, which living cells bring about.)

Turning to `Oc1ccc(Cl)cc1/C=N/c1ccccc1NC(=S)Nc1ccccc1`, the IC50 in data set [1] stood at 9.5 µM. Further, the MIC was 3.13 µg/mL (≈ 8.2 µM) in the data set with Escherichia coli, 6.25 µg/mL (≈ 16.4 µM) in the data set on Staphylococcus aureus, 12.5 µg/mL (≈ 32.7 µM) against Bacillus subtilis and 3.13 µg/mL (≈ 8.2 µM) in the data set with Pseudomonas aeruginosa. The MHC in data set [2] was greater than 10000 µg/mL.

Consider `S=C(Nc1ccccc1)Nc1ccc(/N=C/c2ccc(Br)cc2)cc1`, for which the 50% inhibitory concentration (IC50) in data set [1] was determined as 40.8 µM. In addition, the MIC turned out to be 25 µg/mL (≈ 60.9 µM) in the data set with Escherichia coli, 50 µg/mL (≈ 122 µM) with Staphylococcus aureus, 50 µg/mL (≈ 122 µM) against Bacillus subtilis and 25 µg/mL (≈ 60.9 µM) in the data set on Pseudomonas aeruginosa. Further, the MHC in data set [2] is greater than 10000 µg/mL.

`Oc1ccccc1/C=N/c1ccc(NC(=S)Nc2ccccc2)cc1` registered a half-inhibitory concentration (IC50) in data set [1] of 28.7 µM. For the same molecule, the minimal inhibitory concentration (MIC) was found to be 12.5 µg/mL (≈ 36 µM) with Escherichia coli, 6.25 µg/mL (≈ 18 µM) in the data set with Staphylococcus aureus, 25 µg/mL (≈ 72 µM) with Bacillus subtilis and 6.25 µg/mL (≈ 18 µM) with Pseudomonas aeruginosa. In data set [2], the MHC is greater than 10000 µg/mL.

For the molecule `S=C(Nc1ccccc1)Nc1ccc(/N=C/c2ccc(Cl)cc2Cl)cc1`, the concentration for half-maximal inhibition (IC50) in data set [1] worked out at 30.4 µM. Further, the MIC against Escherichia coli is 12.5 µg/mL (≈ 31.2 µM); in the data set with Staphylococcus aureus, 12.5 µg/mL (≈ 31.2 µM); against Bacillus subtilis, 12.5 µg/mL (≈ 31.2 µM); in the data set with Pseudomonas aeruginosa it was 25 µg/mL (≈ 62.4 µM). For the same molecule, in data set [2], the MHC is greater than 10000 µg/mL.

For the molecule `CC1(C)S[C@@H]2[C@H](NC(=O)Cc3ccccc3)C(=O)N2[C@H]1C(=O)O` [PENICILLIN G], the minimal inhibitory concentration (MIC) against Escherichia coli came to 3.13 µg/mL (≈ 9.36 µM); against Staphylococcus aureus it was 6.25 µg/mL (≈ 18.7 µM); against Bacillus subtilis it was 1.56 µg/mL (≈ 4.67 µM); against Pseudomonas aeruginosa it was 6.25 µg/mL (≈ 18.7 µM).

`Oc1ccc(Br)cc1/C=N/c1ccc(NC(=S)Nc2ccccc2)cc1`: the IC50 in data set [1] came out at 39 µM. Moreover, the MIC was 25 µg/mL (≈ 58.6 µM) against Escherichia coli, 50 µg/mL (≈ 117 µM) in the data set on Staphylococcus aureus, 50 µg/mL (≈ 117 µM) in the data set with Bacillus subtilis and 25 µg/mL (≈ 58.6 µM) with Pseudomonas aeruginosa. Further, in data set [2], the MHC was greater than 10000 µg/mL.

For `Oc1c(Br)cc(Br)cc1/C=N/c1ccccc1NC(=S)Nc1ccccc1`, the MIC with Escherichia coli, in the data set on Staphylococcus aureus, in the data set with Bacillus subtilis and in the data set with Pseudomonas aeruginosa was greater than 100 µg/mL each time.

For the molecule `Oc1ccccc1/C=N/c1ccccc1NC(=S)Nc1ccccc1`, the MIC in the data set with Escherichia coli, against Staphylococcus aureus, in the data set on Bacillus subtilis and in the data set with Pseudomonas aeruginosa was greater than 100 µg/mL each time.

For the molecule `O=[N+]([O-])c1ccc(/C=N/c2ccc(NC(=S)Nc3ccccc3)cc2)cc1`, the minimal inhibitory concentration (MIC) came out at 25 µg/mL (≈ 66.4 µM) against Escherichia coli, 50 µg/mL (≈ 133 µM) against Staphylococcus aureus, 50 µg/mL (≈ 133 µM) against Bacillus subtilis and 50 µg/mL (≈ 133 µM) in the data set on Pseudomonas aeruginosa.

For `S=C(Nc1ccccc1)Nc1ccccc1/N=C/c1ccc(Br)cc1`, the minimum inhibitory concentration (MIC) in the data set with Escherichia coli is greater than 100 µg/mL; in the data set with Staphylococcus aureus it was greater than 100 µg/mL; with Bacillus subtilis, 50 µg/mL (≈ 122 µM); with Pseudomonas aeruginosa, greater than 100 µg/mL.

Regarding `O=[N+]([O-])c1ccccc1/C=N/c1ccc(NC(=S)Nc2ccccc2)cc1`, the MIC against Escherichia coli was greater than 100 µg/mL; with Staphylococcus aureus, 25 µg/mL (≈ 66.4 µM); in the data set with Bacillus subtilis, 50 µg/mL (≈ 133 µM); against Pseudomonas aeruginosa it was greater than 100 µg/mL.

As for `COc1cccc(/C=N/c2ccc(NC(=S)Nc3ccccc3)cc2)c1`, 48.1 µM corresponded to half-maximal inhibition in data set [1] (IC50). Also, the MIC turned out to be 50 µg/mL (≈ 138 µM) with Escherichia coli, 50 µg/mL (≈ 138 µM) against Staphylococcus aureus, 25 µg/mL (≈ 69.2 µM) in the data set with Bacillus subtilis and 25 µg/mL (≈ 69.2 µM) against Pseudomonas aeruginosa. The MHC in data set [2] was greater than 10000 µg/mL.

As for `Oc1ccc(Cl)cc1/C=N/c1ccc(NC(=S)Nc2ccccc2)cc1`, half-maximal inhibition in data set [1] (IC50) was put at 12.8 µM. The minimum inhibitory concentration (MIC) in the data set on Escherichia coli was determined as 6.25 µg/mL (≈ 16.4 µM); with Staphylococcus aureus it was 12.5 µg/mL (≈ 32.7 µM); in the data set with Bacillus subtilis, 12.5 µg/mL (≈ 32.7 µM); with Pseudomonas aeruginosa, 6.25 µg/mL (≈ 16.4 µM). Moreover, in data set [2], the MHC was greater than 10000 µg/mL.

For the molecule `Oc1c(Br)cc(Br)cc1/C=N/c1ccc(NC(=S)Nc2ccccc2)cc1`, the MIC against Escherichia coli, with Staphylococcus aureus, in the data set on Bacillus subtilis and in the data set on Pseudomonas aeruginosa was greater than 100 µg/mL throughout.

`Cc1ccc(/C=N/c2ccc(NC(=S)Nc3ccccc3)cc2)cc1` returned a half-inhibitory concentration (IC50) in data set [1] of 25.9 µM. Moreover, the minimum inhibitory concentration (MIC) in the data set with Escherichia coli came out at 12.5 µg/mL (≈ 36.2 µM); in the data set on Staphylococcus aureus, 25 µg/mL (≈ 72.4 µM); in the data set on Bacillus subtilis it was 25 µg/mL (≈ 72.4 µM); with Pseudomonas aeruginosa, 25 µg/mL (≈ 72.4 µM). Also, the MHC in data set [2] is greater than 10000 µg/mL.

With `S=C(Nc1ccccc1)Nc1ccc(/N=C/c2cccc(Br)c2)cc1`, the minimal inhibitory concentration (MIC) against Escherichia coli, in the data set on Staphylococcus aureus, in the data set with Bacillus subtilis and against Pseudomonas aeruginosa was greater than 100 µg/mL throughout.

For the molecule `NC[C@H]1O[C@H](O[C@H]2[C@H](O)[C@@H](O[C@H]3O[C@H](CO)[C@@H](O)[C@H](N)[C@H]3O)[C@H](N)C[C@@H]2N)[C@H](N)[C@@H](O)[C@@H]1O` [BEKANAMYCIN], the MIC in the data set with Escherichia coli was 1.56 µg/mL (≈ 3.23 µM); in the data set with Staphylococcus aureus, 3.13 µg/mL (≈ 6.47 µM); against Bacillus subtilis, 0.39 µg/mL (≈ 0.807 µM); with Pseudomonas aeruginosa, 3.13 µg/mL (≈ 6.47 µM).

Regarding `S=C(Nc1ccccc1)Nc1ccccc1/N=C/c1ccc(Cl)cc1`, the MIC with Escherichia coli, against Staphylococcus aureus, against Bacillus subtilis and with Pseudomonas aeruginosa was greater than 100 µg/mL throughout.

In the case of `Oc1ccc(Br)cc1/C=N/c1ccccc1NC(=S)Nc1ccccc1`, the MIC in the data set with Escherichia coli, in the data set with Staphylococcus aureus, in the data set on Bacillus subtilis and against Pseudomonas aeruginosa was greater than 100 µg/mL throughout.

In the case of `Fc1ccccc1/C=N/c1ccc(NC(=S)Nc2ccccc2)cc1`, the MIC against Escherichia coli, with Staphylococcus aureus, against Bacillus subtilis and against Pseudomonas aeruginosa was greater than 100 µg/mL each time.

With `Fc1ccc(/C=N/c2ccc(NC(=S)Nc3ccccc3)cc2)cc1`, the MIC against Escherichia coli stood at 50 µg/mL (≈ 143 µM); in the data set with Staphylococcus aureus it was 25 µg/mL (≈ 71.5 µM); in the data set on Bacillus subtilis, 50 µg/mL (≈ 143 µM); in the data set on Pseudomonas aeruginosa, 50 µg/mL (≈ 143 µM).

As to `S=C(Nc1ccccc1)Nc1ccc(/N=C/c2ccc(OCc3ccccc3)cc2)cc1`, the half-inhibitory concentration (IC50) in data set [1] was found to be 4.3 µM. Also, the minimal inhibitory concentration (MIC) was determined as 1.56 µg/mL (≈ 3.57 µM) with Escherichia coli, 3.13 µg/mL (≈ 7.15 µM) against Staphylococcus aureus, 6.25 µg/mL (≈ 14.3 µM) with Bacillus subtilis and 3.13 µg/mL (≈ 7.15 µM) against Pseudomonas aeruginosa. Besides, in data set [2], the MHC is greater than 10000 µg/mL.

As for `S=C(Nc1ccccc1)Nc1ccc(/N=C/c2ccc(Cl)cc2)cc1`, it took 15.6 µM to reach half-maximal inhibition in data set [1] (IC50). Further, the MIC against Escherichia coli was 6.25 µg/mL (≈ 17.1 µM); in the data set with Staphylococcus aureus it was 6.25 µg/mL (≈ 17.1 µM); in the data set with Bacillus subtilis, 12.5 µg/mL (≈ 34.2 µM); with Pseudomonas aeruginosa, 3.13 µg/mL (≈ 8.55 µM). The MHC in data set [2] was greater than 10000 µg/mL.

With `COc1ccc(/C=N/c2ccccc2NC(=S)Nc2ccccc2)cc1`, the MIC against Escherichia coli, with Staphylococcus aureus, in the data set with Bacillus subtilis and against Pseudomonas aeruginosa was greater than 100 µg/mL throughout.

The IC50 is the concentration that inhibits the measured activity by half. A low value points to higher potency. The MIC is the lowest concentration found to suppress growth. A low value points to inhibition by little substance.
